For assay [1], the system named is LC3B-II. In words: Autophagy assay. Conditions: for LC3B-II levels: 4 h, 6 at 5 μM, BafA1 at 100 nM, versus DMSO. It is filed as cell-based. The procedure, abridged:
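MDA-MB-231 or MDA-MB-468 cells in DMEM with 10% FBS at 37 °C, 5% CO2, treated 4 h with test compound or DMSO vehicle. Hypoxia (1% O2) served as the autophagy positive control. Bafilomycin A1 (100 nM) was added 4 h before harvest. Cells were lysed in NP40 buffer with protease and phosphatase inhibitors, run on SDS-PAGE and transferred to PVDF. Blots were probed overnight at 4 °C with anti-LC3B (1:3000), then HRP secondary (1:10,000), with ECL detection of LC3B-I and LC3B-II.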

For assay [2], the target named is MELK (Homo sapiens, UniProt Q14680). Nature of the assay: MELK kinase activity inhibition. In kind it is biochemical. As to conditions: for change of MELK IC50 / activity relative to parent compound 6: weaker than 6 (higher IC50).
MELK, sequence (Q14680 whole entry): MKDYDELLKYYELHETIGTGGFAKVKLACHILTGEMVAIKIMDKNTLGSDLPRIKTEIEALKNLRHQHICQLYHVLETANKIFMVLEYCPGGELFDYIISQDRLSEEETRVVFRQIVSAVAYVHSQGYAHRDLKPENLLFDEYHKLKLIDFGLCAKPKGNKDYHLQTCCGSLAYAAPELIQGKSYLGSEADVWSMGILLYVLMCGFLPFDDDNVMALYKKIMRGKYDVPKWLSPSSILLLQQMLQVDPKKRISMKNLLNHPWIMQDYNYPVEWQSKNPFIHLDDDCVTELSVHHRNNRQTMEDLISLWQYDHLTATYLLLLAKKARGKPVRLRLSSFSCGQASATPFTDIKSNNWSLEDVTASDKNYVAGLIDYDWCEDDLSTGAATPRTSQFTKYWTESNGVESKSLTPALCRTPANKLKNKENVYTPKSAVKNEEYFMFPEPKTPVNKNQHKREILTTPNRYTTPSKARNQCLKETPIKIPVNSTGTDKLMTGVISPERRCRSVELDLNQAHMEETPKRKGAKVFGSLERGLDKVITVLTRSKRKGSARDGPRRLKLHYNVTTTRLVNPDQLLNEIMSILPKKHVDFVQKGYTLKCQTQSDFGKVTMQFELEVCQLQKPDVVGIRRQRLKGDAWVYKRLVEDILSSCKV
Assay [3] concerns the target T1, BMX/ETK (Homo sapiens, UniProt P51813).
T1 sequence (P51813 1-675): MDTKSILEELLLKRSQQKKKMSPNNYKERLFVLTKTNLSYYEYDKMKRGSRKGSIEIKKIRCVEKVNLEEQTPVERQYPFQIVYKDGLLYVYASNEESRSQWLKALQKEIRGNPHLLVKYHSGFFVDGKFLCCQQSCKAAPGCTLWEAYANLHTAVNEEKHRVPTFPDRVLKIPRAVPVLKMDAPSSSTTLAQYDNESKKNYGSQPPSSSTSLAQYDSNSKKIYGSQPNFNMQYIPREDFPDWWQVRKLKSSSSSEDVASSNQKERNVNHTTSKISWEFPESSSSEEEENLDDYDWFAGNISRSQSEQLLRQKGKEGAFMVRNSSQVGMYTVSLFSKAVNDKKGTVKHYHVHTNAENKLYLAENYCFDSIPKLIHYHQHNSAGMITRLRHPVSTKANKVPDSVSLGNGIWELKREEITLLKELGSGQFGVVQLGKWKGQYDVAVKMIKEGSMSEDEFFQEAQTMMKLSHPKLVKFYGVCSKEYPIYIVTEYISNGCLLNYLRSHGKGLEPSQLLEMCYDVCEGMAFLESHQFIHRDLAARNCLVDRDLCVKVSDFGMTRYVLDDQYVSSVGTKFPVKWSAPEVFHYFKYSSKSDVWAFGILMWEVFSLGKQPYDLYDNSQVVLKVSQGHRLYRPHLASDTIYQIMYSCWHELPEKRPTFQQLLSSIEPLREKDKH
Nature of the assay: Kinase panel IC50, BMX/ETK. It is filed as biochemical.

The target in assay [4] is JAK1 (Homo sapiens, UniProt P23458). Nature of the assay: JAK kinase activity, JAK1. It is filed as biochemical.
JAK1, sequence (P23458 whole entry): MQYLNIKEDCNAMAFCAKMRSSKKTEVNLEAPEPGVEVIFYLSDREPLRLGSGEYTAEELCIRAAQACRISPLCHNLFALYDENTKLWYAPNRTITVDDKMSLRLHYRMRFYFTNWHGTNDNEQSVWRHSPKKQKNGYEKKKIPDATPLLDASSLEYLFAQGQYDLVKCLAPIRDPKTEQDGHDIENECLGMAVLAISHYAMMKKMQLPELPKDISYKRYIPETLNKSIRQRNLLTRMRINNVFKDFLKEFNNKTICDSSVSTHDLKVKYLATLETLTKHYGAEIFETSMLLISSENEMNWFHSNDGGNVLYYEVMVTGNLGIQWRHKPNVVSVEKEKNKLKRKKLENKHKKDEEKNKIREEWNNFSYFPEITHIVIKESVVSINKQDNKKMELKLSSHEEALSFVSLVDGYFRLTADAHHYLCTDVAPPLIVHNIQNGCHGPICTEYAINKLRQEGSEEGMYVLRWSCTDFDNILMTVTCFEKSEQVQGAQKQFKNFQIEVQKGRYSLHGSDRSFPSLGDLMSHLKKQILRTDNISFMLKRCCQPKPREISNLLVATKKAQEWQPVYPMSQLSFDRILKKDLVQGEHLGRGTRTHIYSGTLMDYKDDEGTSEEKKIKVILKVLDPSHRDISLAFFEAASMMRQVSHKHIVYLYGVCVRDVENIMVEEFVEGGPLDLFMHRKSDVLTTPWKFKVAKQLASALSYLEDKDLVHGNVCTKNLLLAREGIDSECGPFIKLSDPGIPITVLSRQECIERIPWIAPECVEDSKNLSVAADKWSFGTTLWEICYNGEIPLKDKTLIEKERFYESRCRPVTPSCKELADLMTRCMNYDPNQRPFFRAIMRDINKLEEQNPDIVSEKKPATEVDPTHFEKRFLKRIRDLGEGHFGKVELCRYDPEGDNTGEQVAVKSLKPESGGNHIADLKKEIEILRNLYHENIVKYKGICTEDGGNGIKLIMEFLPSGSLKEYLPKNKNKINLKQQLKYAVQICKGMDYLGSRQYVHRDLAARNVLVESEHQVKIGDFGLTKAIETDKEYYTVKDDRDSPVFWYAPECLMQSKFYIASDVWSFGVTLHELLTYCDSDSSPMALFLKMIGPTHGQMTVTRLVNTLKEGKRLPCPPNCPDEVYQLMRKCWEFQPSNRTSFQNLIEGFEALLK
The target in assay [5] is JAK2 (Homo sapiens, UniProt O60674). In words: JAK kinase activity, JAK2. In kind it is biochemical.
JAK2, sequence (O60674 whole entry): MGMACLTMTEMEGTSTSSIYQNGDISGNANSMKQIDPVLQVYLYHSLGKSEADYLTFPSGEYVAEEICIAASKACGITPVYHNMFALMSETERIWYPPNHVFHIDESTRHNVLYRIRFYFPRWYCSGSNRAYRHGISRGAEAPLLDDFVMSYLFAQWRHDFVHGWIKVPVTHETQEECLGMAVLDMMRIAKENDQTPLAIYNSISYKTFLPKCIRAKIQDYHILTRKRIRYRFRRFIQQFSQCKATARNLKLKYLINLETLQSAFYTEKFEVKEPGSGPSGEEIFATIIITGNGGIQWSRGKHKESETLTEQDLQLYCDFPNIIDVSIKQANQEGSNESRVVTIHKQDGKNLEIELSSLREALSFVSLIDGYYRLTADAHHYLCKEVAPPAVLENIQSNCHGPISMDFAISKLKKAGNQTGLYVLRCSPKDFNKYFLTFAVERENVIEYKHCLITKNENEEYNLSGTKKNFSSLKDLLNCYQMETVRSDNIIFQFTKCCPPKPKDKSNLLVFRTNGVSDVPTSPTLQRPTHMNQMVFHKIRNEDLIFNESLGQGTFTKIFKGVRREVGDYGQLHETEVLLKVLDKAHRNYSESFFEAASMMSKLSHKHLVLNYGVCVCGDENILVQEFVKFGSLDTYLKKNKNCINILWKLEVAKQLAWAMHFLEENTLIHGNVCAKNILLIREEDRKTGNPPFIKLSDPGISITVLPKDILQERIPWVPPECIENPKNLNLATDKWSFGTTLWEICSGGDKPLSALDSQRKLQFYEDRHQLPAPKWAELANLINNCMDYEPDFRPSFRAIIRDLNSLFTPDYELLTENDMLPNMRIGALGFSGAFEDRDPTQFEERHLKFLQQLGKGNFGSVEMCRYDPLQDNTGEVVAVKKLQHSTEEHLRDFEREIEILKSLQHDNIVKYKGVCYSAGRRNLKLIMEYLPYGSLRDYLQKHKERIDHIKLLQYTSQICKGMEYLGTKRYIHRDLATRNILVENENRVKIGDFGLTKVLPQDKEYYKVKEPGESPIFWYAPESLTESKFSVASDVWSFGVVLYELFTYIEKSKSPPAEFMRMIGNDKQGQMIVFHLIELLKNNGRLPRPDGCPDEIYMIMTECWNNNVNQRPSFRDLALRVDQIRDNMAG
In assay [6] the target is T2, JAK3 (Homo sapiens, UniProt P52333).
T2 sequence (P52333 1-1124): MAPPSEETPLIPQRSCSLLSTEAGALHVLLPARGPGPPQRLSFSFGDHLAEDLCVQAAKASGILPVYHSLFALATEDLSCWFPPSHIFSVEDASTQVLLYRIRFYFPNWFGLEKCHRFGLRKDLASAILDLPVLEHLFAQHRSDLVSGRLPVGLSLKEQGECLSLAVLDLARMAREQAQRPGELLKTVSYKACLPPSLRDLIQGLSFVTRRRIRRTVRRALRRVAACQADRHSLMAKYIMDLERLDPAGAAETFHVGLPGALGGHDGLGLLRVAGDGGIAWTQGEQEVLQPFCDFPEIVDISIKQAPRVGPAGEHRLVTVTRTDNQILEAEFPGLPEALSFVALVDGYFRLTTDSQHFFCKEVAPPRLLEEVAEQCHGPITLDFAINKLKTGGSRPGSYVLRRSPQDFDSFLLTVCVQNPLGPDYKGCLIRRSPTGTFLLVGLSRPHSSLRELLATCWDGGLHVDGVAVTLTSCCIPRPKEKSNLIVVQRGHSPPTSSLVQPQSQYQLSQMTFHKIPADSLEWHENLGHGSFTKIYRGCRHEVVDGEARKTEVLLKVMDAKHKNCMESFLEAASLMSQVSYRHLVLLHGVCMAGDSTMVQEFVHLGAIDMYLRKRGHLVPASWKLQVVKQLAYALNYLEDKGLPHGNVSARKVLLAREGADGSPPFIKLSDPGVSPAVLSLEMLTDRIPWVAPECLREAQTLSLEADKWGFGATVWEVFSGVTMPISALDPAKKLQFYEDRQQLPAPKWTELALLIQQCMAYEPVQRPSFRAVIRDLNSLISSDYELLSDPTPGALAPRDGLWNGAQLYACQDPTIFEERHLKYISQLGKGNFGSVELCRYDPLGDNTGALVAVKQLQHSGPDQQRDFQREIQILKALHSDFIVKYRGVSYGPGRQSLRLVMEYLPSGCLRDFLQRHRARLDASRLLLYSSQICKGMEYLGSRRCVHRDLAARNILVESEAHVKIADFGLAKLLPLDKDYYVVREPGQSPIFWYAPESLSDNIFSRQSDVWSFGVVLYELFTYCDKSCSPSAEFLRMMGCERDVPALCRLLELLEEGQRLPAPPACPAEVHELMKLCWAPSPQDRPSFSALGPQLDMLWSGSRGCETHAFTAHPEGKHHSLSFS
Nature of the assay: JAK kinase activity, JAK3. In kind it is biochemical.

Assay [7] has as its system p21WAF1/CIP1. In words: Western blot of p21 levels. In kind it is cell-based. As to conditions: 5 μM, from 4 h, sustained over 48 h. (In general: A western blot detects proteins with antibodies after separation by electrophoresis.)
Assay [8] concerns cyclin A2. Nature of the assay: Western blot of cyclin A2 levels. In kind it is cell-based. As to conditions: over 48 h.
Assay [9] has as its system p53. Nature of the assay: Western blot of p53 levels. In kind it is cell-based.
Assay [10] has as its system phospho p53 (Ser15). Nature of the assay: Western blot of p53 Ser15 phosphorylation. In kind it is cell-based. Conditions: MDA-MB-468 cells, over 48 h.
In assay [11] the test system is MDMX. Nature of the assay: Immunoblot of MDMX levels. As to conditions: MDA-MB-231 cells, increasing concentration. In kind it is cell-based. The procedure, abridged: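 MDA-MB-231 cells (DMEM, 10% FBS, 37 °C, 5% CO2) were exposed to rising test compound concentrations. Whole-cell RIPA lysates with protease and phosphatase inhibitors were prepared, and 30 µg protein was resolved by 10% SDS-PAGE and moved to nitrocellulose. Blots were probed with primary antibody overnight at 4 °C, then with IRDye 800 anti-mouse or Alexa Fluor 680 anti-rabbit IgG for 1 h at RT. Bands were read by infrared imaging.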

In assay [12] the test system is phospho STAT3 (Tyr705). Nature of the assay: Western blot of STAT3 phosphorylation. It is filed as cell-based.
The test system of assay [13] is phospho Akt. In words: Western blot of Akt phosphorylation. In kind it is cell-based.
Assay [14] has as its system survivin. Nature of the assay: Western blot of survivin levels. It is filed as cell-based. Conditions: sustained over 48 h.
The subject of assay [15] is Bcl-XL. Nature of the assay: Western blot of Bcl-XL levels. In kind it is cell-based.

What is called IC50 is the concentration that gives 50% inhibition. Read a high IC50 as lower potency.

As for `CO/C1=C\C(C)=C\[C@@H](C)[C@@H](O)[C@@H](C)C/C(C)=C/C=C/[C@H](OC)[C@@H]([C@@H](C)[C@@H](O)[C@H](C)[C@@]2(O)C[C@@H](O)[C@H](C)[C@@H](C(C)C)O2)OC1=O` [BafA1, Bafilomycin A1, reference compound], the LC3B-II levels entry in assay [1] (MDA-MB-231 cells) is on record as “more modest increase”; in assay [1] (MDA-MB-468 cells), “substantial increase”.
Regarding `CCN(CC)CCCC(C)Nc1nc(/C=C/c2c(Cl)cc(Cl)cc2Cl)nc2ccc(N)cc12` (stereo not shown) [Compound 6, (E)-N^4-(5-(diethylamino)pentan-2-yl)-2-(2,4,6-trichlorostyryl) quinazoline-4,6-diamine], the half-inhibitory concentration (IC50) in assay [2] and in assay [3] was approximately 1000 nM each time. Further, the “inhibition of JAK kinase activity (JAK1)” value in [4] was “lack of inhibition”. Further, in [5], the “inhibition of JAK kinase activity (JAK2)” value is given as “lack of inhibition”. For the same molecule, in assay [6], the “inhibition of JAK kinase activity (JAK3)” value is recorded as “lack of inhibition”. Besides, the p21WAF1/CIP1 level entry in assay [7] (MDA-MB-231 cells) and in assay [7] (MDA-MB-468 cells) was “up-regulated” each time. In addition, the “cyclin A2 level” value in assay [8] (MDA-MB-231 cells) and in [8] (MDA-MB-468 cells) was “down-regulated” in each case. Besides, the p53 levels entry in [9] (MDA-MB-231 cells) is “does not affect”; in [9] (MDA-MB-468 cells, over 48 h), “no effect”. Moreover, the “phosphorylation at Ser15 of p53” value in [10] is reported as “inhibited”. Also, the MDMX levels result in assay [11] is given as “increase”. The STAT3 phosphorylation result is listed as “inhibited” in assay [12] (MDA-MB-231 cells, levels recover more slowly) and “inhibited” in assay [12] (MDA-MB-468 cells). Also, in assay [12] (MDA-MB-468 cells, at 4 h, levels restored after 8 h), the “STAT3 phosphorylation, time course” value is on record as “completely inhibited”. Moreover, in assay [13], the Akt phosphorylation result is listed as “no effect”. Also, the survivin level result in assay [14] (MDA-MB-231 cells) and in assay [14] (MDA-MB-468 cells) was “down-regulation” in each case. Further, the Bcl-XL expression result in assay [15] (MDA-MB-231 cells) and in [15] (MDA-MB-468 cells) was “reduced expression” in each case. Also, the LC3B-II levels result in [1] (MDA-MB-231 cells) and in assay [1] (MDA-MB-468 cells) was “pronounced increase” in each case. Besides, the autophagic flux result in assay [1] (MDA-MB-468 or MDA-MB-231 cells, LC3B-II not further increased by co-treatment with BafA1) was “inhibiting autophagic flux”.
Consider `CCN(CC)CCCCNc1nc(/C=C/c2c(Cl)cc(Cl)cc2Cl)nc2ccc(N)cc12` [Compound 18, (E)-N^4-(4-(diethylamino)butyl)-2-(2,4,6-trichlorostyryl) quinazoline-4,6-diamine], for which the “change of MELK IC50 / activity relative to parent compound 6” value in assay [2] is listed as “little effect”.
Still for that read-out and setting: as for `Nc1ccc2nc(/C=C/c3ccc(C(F)(F)F)cc3)nc(NCCCN3CCOCC3)c2c1` [Compound 20], the entry is “twofold reduction”.

The values above are taken from PMC6668347 (Bioorganic & medicinal chemistry, 2017).
